Reference: ChEMBL document CHEMBL2177043, “HIV-1 X4 activities of polycationic "viologen" based dendrimers by interaction with the chemokine receptor CXCR4: study of structure-activity relationship” (J Med Chem, 2012)
pIC50: −log10 of the molar value. Active and inactive are the calls of the source. The rule behind the calls is not given here.

Columns and labels:
[1] = Cytotoxicity against human MT4 cells by MTT assay; type: cell-based
[2] = biological target: T1, C-C chemokine receptor type 5 (Homo sapiens, UniProt P51681); experiment: Antagonist activity against CCR5 expressed in U87.CD4.CCR5 cells assessed as inhibition of CCL3L1-induced calcium signaling incubated for 10 mins by FLIPR; type: functional, cell-based
In short: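 U87.CD4.CCR5 cells seeded at 2 × 10⁴/well on 0.2% gelatin the day before, loaded with 4 μM Fluo-3 AM for 45 min at 37 °C, washed, then preincubated with compounds at varied concentrations in assay buffer for 10 min at 37 °C. Stimulated with 10 ng/mL LD78β (CCL3L1); Ca²⁺ flux recorded by FLIPR.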

[3] = Cytotoxicity against human PBMC cells by MTT assay; type: cell-based
[4] = biological target: T1, C-C chemokine receptor type 5; experiment: Agonist activity against CCR5 expressed in U87.CD4.CCR5 cells assessed as stimulation of calcium signaling incubated for 10 mins by FLIPR
[5] = biological target: T1, C-C chemokine receptor type 5; experiment: Antagonist activity against CCR5 expressed in U87.CD4.CCR5 cells assessed as inhibition of CCL3L1-induced calcium signaling incubated for 10 mins by FLIPR
[6] = biological target: T2, C-X-C chemokine receptor type 4 (Homo sapiens, UniProt P61073); experiment: Inhibition of anti-CXCR4 mAbs clone 173 binding to CXCR4 in human SUPT1 cells incubated for 30 mins by FACS
[7] = biological target: T2, C-X-C chemokine receptor type 4; experiment: Inhibition of CXCL-12'AF647 binding to CXCR4 in human SUPT1 cells incubated for 15 mins by FACS; type: cell-based
In short: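 SupT1 cells (high CXCR4) washed, then incubated 15 min at room temperature with compounds at varied concentrations in HBSS containing 20 mM HEPES and 0.2% BSA, pH 7.4. CXCL12-AF647 added at 25 ng/mL final for 30 min at room temperature. Cells washed, fixed in 1% paraformaldehyde, and read by flow cytometry on FL4.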

[8] = system: Human immunodeficiency virus 1; experiment: Antiviral activity against X4 HIV1 NL4.3 infected in human PBMC assessed as inhibition of viral replication pre-incubated for 30 mins measured 5 days post infection by MTT assay; type: functional, organism-based; details: Human immunodeficiency virus 1, NL4.3
In short: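 Human PBMC infected with HIV-1 NL4.3. IC₅₀ is the concentration inhibiting viral replication by 50%, averaged over two independent experiments. Cytotoxicity (CC₅₀, 50% loss of PBMC viability) evaluated in the same assay.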

[9] = biological target: T2, C-X-C chemokine receptor type 4; experiment: Antagonist activity against CXCR4 expressed in U87.CD.CXCR4 cells assessed as inhibition of CXCL12-induced calcium signaling incubated for 10 mins by FLIPR; type: functional, cell-based
In short: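 U87.CD4.CXCR4 cells seeded at 2 × 10⁴/well on 0.2% gelatin the day before, loaded with 4 μM Fluo-3 AM for 45 min at 37 °C, washed, then preincubated with compounds at varied concentrations in assay buffer for 10 min at 37 °C. Challenged with 25 ng/mL CXCL12; Ca²⁺ flux followed over time by FLIPR.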

[10] = biological target: T2, C-X-C chemokine receptor type 4; experiment: Inhibition of anti-CXCR4 mAbs clone 12G5 binding to CXCR4 in human SUPT1 cells incubated for 30 mins by FACS
[11] = biological target: T2, C-X-C chemokine receptor type 4; experiment: Agonist activity against CXCR4 expressed in U87.CD.CXCR4 cells assessed as stimulation of calcium signaling incubated for 10 mins by FLIPR; type: functional, cell-based
In short: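 U87.CD4 cells stably carrying CXCR4 or CCR5, trypsinized and seeded at 2 × 10⁴ cells/well on 0.2% gelatin the day before. Loaded with Fluo-3 AM (4 μM, 45 min, 37 °C), washed, then exposed to test agents alone at varied concentrations in assay buffer for 10 min at 37 °C. Cytosolic Ca²⁺ rise monitored over time by FLIPR to detect any agonist-triggered signal.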

[12] = biological target: T2, C-X-C chemokine receptor type 4; experiment: Inhibition of anti-CXCR4 mAbs clone 1D9 binding to CXCR4 in human SUPT1 cells incubated for 30 mins by FACS
[13] = system: Human immunodeficiency virus 1; experiment: Antiviral activity against X4 HIV1 NL4.3 infected in human MT4 cells assessed as inhibition of viral replication pre-incubated for 30 mins […]; type: functional, organism-based; details: Human immunodeficiency virus 1, NL4.3, MT4

T2 sequence (P61073 whole entry): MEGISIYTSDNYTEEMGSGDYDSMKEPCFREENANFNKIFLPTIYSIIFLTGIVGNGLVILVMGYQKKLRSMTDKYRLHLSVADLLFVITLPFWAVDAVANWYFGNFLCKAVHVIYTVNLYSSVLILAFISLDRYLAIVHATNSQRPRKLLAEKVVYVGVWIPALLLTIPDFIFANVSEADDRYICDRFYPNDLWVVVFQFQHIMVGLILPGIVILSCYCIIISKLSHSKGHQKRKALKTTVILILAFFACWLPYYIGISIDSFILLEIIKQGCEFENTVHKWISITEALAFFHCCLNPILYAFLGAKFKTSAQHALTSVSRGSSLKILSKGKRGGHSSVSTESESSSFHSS
T1 sequence (P51681 whole entry, looked up): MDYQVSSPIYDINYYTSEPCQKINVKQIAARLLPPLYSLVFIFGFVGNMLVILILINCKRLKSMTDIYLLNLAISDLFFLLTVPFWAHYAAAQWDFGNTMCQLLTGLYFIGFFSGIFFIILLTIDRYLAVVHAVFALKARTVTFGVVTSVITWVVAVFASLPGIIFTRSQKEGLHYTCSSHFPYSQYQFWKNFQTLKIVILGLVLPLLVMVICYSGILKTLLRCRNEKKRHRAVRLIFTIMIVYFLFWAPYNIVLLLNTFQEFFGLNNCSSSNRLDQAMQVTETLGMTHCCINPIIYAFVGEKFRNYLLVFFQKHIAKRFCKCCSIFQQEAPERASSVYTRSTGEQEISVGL

Q: For `CC[n+]1ccc(-c2cc[n+](Cc3cc(C[n+]4ccc(-c5cc[n+](CC)cc5)cc4)cc(C[n+]4ccc(-c5cc[n+](Cc6cc(C[n+]7ccc(-c8cc[n+](Cc9cc(C[n+]%10ccc(-c%11cc[n+](CC)cc%11)cc%10)cc(C[n+]%10ccc(-c%11cc[n+](CC)cc%11)cc%10)c9)cc8)cc7)cc(C[n+]7ccc(-c8cc[n+](Cc9cc(C[n+]%10ccc(-c%11cc[n+](Cc%12cc(C[n+]%13ccc(-c%14cc[n+](Cc%15cc(C[n+]%16ccc(-c%17cc[n+](CC)cc%17)cc%16)cc(C[n+]%16ccc(-c%17cc[n+](CC)cc%17)cc%16)c%15)cc%14)cc%13)cc(C[n+]%13ccc(-c%14cc[n+](Cc%15cc(C[n+]%16ccc(-c%17cc[n+](CC)cc%17)cc%16)cc(C[n+]%16ccc(-c%17cc[n+](CC)cc%17)cc%16)c%15)cc%14)cc%13)c%12)cc%11)cc%10)cc(C[n+]%10ccc(-c%11cc[n+](Cc%12cc(C[n+]%13ccc(-c%14cc[n+](Cc%15cc(C[n+]%16ccc(-c%17cc[n+](CC)cc%17)cc%16)cc(C[n+]%16ccc(-c%17cc[n+](CC)cc%17)cc%16)c%15)cc%14)cc%13)cc(C[n+]%13ccc(-c%14cc[n+](Cc%15cc(C[n+]%16ccc(-c%17cc[n+](CC)cc%17)cc%16)cc(C[n+]%16ccc(-c%17cc[n+](CC)cc%17)cc%16)c%15)cc%14)cc%13)c%12)cc%11)cc%10)c9)cc8)cc7)c6)cc5)cc4)c3)cc2)cc1.F[P-](F)(F)(F)(F)F.F[P-](F)(F)(F)(F)F.F[P-](F)(F)(F)(F)F.F[P-](F)(F)(F)(F)F.F[P-](F)(F)(F)(F)F.F[P-](F)(F)(F)(F)F.F[P-](F)(F)(F)(F)F.F[P-](F)(F)(F)(F)F.F[P-](F)(F)(F)(F)F.F[P-](F)(F)(F)(F)F.F[P-](F)(F)(F)(F)F.F[P-](F)(F)(F)(F)F.F[P-](F)(F)(F)(F)F.F[P-](F)(F)(F)(F)F.F[P-](F)(F)(F)(F)F.F[P-](F)(F)(F)(F)F.F[P-](F)(F)(F)(F)F.F[P-](F)(F)(F)(F)F.F[P-](F)(F)(F)(F)F.F[P-](F)(F)(F)(F)F.F[P-](F)(F)(F)(F)F.F[P-](F)(F)(F)(F)F.F[P-](F)(F)(F)(F)F.F[P-](F)(F)(F)(F)F.F[P-](F)(F)(F)(F)F.F[P-](F)(F)(F)(F)F.F[P-](F)(F)(F)(F)F.F[P-](F)(F)(F)(F)F.F[P-](F)(F)(F)(F)F.F[P-](F)(F)(F)(F)F.F[P-](F)(F)(F)(F)F.F[P-](F)(F)(F)(F)F.F[P-](F)(F)(F)(F)F.F[P-](F)(F)(F)(F)F.F[P-](F)(F)(F)(F)F.F[P-](F)(F)(F)(F)F.F[P-](F)(F)(F)(F)F.F[P-](F)(F)(F)(F)F.F[P-](F)(F)(F)(F)F.F[P-](F)(F)(F)(F)F.F[P-](F)(F)(F)(F)F.F[P-](F)(F)(F)(F)F`, which CC50 [1] is on record?
A: 9 mg/L

Q: And the pIC50 [2]?
A: 6.27

Q: And the CC50 [3]?
A: 20 mg/L

Q: And the Activity [4]?
A: inactive

Q: And the inhibition [5]?
A: Dose-dependent effect

Q: What about the pIC50 [6] of the same compound?
A: 6.97

Q: What about the inhibition [6] of the same compound?
A: Dose-dependent effect

Q: What about the pIC50 [7] of the same compound?
A: 7.00

Q: What about the IC50 [8] of the same compound?
A: 1.07 mg/L

Q: And the pIC50 [9]?
A: 7.05

Q: And the inhibition [9]?
A: Dose-dependent effect

Q: What about the pIC50 [10] of the same compound?
A: 6.95

Q: And the inhibition [10]?
A: Dose-dependent effect

Q: What about the Activity [11] of the same compound?
A: inactive

Q: And the pIC50 [12]?
A: 6.74

Q: What about the inhibition [12] of the same compound?
A: Dose-dependent effect

Q: And the IC50 [13]?
A: 1.4 mg/L
